Test results taken from ChEMBL document CHEMBL4014306, “Pyrazolopyrimidines as Potent Stimulators for Transient Receptor Potential Canonical 3/6/7 Channels” (J Med Chem, 2017).
The source made the active and inactive calls. The rule behind the calls is not given here.

Tests used:
[1] = target: T1, Transient receptor potential cation channel subfamily M member 5 (Homo sapiens) (UniProt Q9NZQ8); experiment: Agonist activity at human TRPM5 expressed in HEK293 cells assessed as induction of membrane depolarization at 33 uM measured for 2.5 mins by FLIPR membrane potential dye-based fluorescence assay; assay type: cell-based
T1 sequence (whole entry): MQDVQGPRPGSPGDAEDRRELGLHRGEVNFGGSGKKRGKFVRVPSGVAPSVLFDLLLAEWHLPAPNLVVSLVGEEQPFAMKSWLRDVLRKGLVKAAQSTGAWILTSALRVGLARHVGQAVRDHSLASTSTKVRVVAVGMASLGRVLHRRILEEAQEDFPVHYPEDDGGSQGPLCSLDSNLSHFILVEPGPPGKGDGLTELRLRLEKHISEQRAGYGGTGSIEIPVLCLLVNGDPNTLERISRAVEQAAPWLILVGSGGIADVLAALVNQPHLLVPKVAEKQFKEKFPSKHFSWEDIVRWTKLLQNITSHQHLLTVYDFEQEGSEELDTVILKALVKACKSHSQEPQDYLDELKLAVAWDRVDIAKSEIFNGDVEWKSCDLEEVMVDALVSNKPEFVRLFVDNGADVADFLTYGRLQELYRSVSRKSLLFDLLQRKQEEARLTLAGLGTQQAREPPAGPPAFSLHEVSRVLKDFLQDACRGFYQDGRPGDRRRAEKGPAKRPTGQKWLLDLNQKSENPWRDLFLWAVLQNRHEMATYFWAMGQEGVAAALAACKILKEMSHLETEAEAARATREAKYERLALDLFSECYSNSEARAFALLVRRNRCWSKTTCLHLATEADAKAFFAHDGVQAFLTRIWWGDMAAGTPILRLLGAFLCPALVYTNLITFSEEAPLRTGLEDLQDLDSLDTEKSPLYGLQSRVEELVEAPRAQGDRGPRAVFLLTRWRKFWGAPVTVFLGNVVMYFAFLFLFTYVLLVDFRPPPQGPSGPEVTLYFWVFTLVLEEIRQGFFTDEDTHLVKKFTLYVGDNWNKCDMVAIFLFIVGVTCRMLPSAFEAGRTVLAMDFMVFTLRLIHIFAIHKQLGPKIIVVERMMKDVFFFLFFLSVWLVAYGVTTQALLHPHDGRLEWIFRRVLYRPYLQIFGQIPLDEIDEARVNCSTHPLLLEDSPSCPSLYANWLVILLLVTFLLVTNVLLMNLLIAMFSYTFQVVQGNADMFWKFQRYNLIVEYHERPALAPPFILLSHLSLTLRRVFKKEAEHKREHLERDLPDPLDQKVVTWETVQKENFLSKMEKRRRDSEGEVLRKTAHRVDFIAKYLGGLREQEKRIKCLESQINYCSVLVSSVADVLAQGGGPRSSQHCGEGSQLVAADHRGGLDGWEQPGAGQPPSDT

[2] = target: T2, Short transient receptor potential channel 6 (Mus musculus) (UniProt Q61143); experiment: Antagonist activity at mouse TRPC6 expressed in HEK293 cells co-expressing Gq11-PLCbeta fused M5 receptor assessed as channel desensitization at 20 to 100 uM at +80 mV in presence of 0.1 mM Ca2+ by whole cell patch-clamp method; assay type: cell-based
T2 sequence (whole entry): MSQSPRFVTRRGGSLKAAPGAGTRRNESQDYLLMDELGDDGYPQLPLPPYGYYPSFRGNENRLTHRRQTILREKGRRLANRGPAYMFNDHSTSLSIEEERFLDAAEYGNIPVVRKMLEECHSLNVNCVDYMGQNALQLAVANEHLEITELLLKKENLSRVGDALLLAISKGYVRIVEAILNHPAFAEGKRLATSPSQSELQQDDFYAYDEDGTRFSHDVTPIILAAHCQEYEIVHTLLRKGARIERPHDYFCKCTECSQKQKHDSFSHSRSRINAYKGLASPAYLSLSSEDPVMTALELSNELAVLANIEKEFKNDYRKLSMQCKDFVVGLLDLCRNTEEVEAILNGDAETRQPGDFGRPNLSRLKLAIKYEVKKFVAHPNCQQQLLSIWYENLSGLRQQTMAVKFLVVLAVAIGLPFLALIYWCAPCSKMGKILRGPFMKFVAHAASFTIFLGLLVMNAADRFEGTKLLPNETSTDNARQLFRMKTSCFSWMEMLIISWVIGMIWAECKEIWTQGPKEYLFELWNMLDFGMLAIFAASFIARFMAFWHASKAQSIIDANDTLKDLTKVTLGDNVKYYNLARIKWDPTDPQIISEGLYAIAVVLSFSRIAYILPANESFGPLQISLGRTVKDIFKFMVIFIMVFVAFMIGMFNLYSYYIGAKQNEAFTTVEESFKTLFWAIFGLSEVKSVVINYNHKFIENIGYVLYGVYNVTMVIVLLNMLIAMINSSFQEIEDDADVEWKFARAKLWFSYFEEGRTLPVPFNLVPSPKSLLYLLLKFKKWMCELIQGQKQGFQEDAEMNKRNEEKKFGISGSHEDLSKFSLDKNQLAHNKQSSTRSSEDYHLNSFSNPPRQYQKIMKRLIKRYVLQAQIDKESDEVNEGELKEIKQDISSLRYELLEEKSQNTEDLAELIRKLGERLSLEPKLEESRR
Outline: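 Whole-cell clamp of TRPC6/M5 or TRPC7 HEK293 cells with 0.1 mM Ca2+ bath and 400 nM free Ca2+ pipette. Ramps +100 to −100 mV every 1 s. Increasing concentrations given consecutively by perfusion (TRPC6 highest 20–100 μM; TRPC7 up to 30 μM). Currents at positive and negative potentials followed for desensitization.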

| SMILES | Activity [1] | Activity [2] |
| --- | --- | --- |
| Cc1nn2c(O)cc(C3CCN(C(=O)OCc4ccccc4)CC3)nc2c1-c1ccc(F)cc1 | inactive | inactive |
| Cc1nn2c(O)cc(C3CCN(C(=O)OCc4ccccc4)CC3)nc2c1-c1ccc(Cl)cc1 | inactive | inactive |
| CCOC(=O)N1CCC(c2cc(O)n3nc(C)c(-c4ccc(F)cc4)c3n2)CC1 | inactive | inactive |
| CCOC(=O)N1CCC(c2cc(O)n3nc(C)c(-c4ccc(C(F)(F)F)cc4)c3n2)CC1 | inactive | inactive |
